Experimental data published in paper PMC10523135 (RSC Advances, 2023).

What was measured:
Type in all cases: cell-based
[1] = test system: HeLa (human cervical cancer cell line); assay: CCK-8 antiproliferative assay, HeLa; details: 48 h, read-out: IC50 (μM) ± SD Hela
Outline: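 HeLa cells were grown in RPMI 1640 with 10% FBS and 1% penicillin/streptomycin at 37 °C, 5% CO2. They were seeded at 5 × 10^4 cells per well and left 24 h. Test compound was diluted from […] DMSO stock into medium, with final DMSO below 0.1%, and exposure lasted 48 h. CCK-8 was then added for 2 h at 37 °C and absorbance read at 450 nm. IC50 came from viability data; experiments were done three times.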

[2] = test system: MCF-7 (human breast cancer cell line); assay: CCK-8 antiproliferative assay, MCF-7; details: MCF7, 48 h, read-out: IC50 (μM) ± SD MCF-7
[3] = test system: A549 (human lung cancer cell line); assay: CCK-8 antiproliferative assay, A549; details: A549, 48 h, read-out: IC50 (μM) ± SD A549

SMILES	IC50 [1]	IC50 [2]	IC50 [3]
CNC(=O)c1c(C)oc2cc(Oc3ncnc4cc(OC)c(OC)cc34)ccc12 [Fruquintinib]	8.35 ± 0.47 µM	> 20 µM	
O=C(CCCCCCC(=O)Nc1ccccc1)NO [SAHA]	1.03 ± 0.33 µM		3.54 ± 0.25 µM
